Tests used:
[1] = target: T1, Alpha-1D adrenergic receptor (Homo sapiens, UniProt P25100); assay: Displacement of 7-methoxy-[3H]-prazosin from human alpha1D adrenergic receptor expressed in CHO-K1 cell membranes incubated for 60 mins by liquid scintillation counting analysis
T1 sequence (P25100 whole entry): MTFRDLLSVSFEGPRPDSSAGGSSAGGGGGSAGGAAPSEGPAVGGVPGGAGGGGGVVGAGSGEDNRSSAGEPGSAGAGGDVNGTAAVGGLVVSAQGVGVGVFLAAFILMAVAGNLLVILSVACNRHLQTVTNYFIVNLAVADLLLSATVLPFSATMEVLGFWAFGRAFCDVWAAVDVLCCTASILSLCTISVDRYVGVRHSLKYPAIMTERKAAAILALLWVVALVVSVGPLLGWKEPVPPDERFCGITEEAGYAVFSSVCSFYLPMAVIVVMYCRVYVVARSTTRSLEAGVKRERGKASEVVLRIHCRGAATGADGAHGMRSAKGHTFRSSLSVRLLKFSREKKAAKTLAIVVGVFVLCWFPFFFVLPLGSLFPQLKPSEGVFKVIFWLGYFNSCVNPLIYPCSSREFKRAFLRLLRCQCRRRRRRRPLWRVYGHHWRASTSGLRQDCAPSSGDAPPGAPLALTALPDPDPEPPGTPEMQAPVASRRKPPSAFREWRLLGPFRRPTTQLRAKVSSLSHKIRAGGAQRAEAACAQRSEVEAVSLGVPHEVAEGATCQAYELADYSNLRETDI
Summary of the method: (§1)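 CHO-K1 stable-line membranes (10 µg protein), 2.5 nmol/L ligand, Tris-HCl pH 7.5 with MgCl2, EDTA and 0.5% BSA, 12 compound concentrations, room temperature. Filtered and counted; nonspecific binding with 10 µmol/L phentolamine. IC50 by logistic regression, converted to Ki by Cheng-Prusoff with Kd 0.93 (α1A), 0.35 (α1B), 0.26 (α1D) nmol/L. Triplicate mean, 95% CI.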

hERG (KCNH2) = hERG (KCNH2) (Homo sapiens, UniProt Q12809); assay: Inhibition of human ERG channel expressed in CHO cells assessed as peak tail current at 10 uM incubated for 5 mins by patch-clamp assay; format: cell-based; details: CHO cells expressing human ERG channel
Summary of the method: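 CHO cells stably expressing hERG, grown at 32 °C, 5% CO2 in Ham's F-12 with 10% FBS and 500 µg/mL Geneticin. Population patch clamp with PBS (Ca/Mg) outside, KCl/MgCl2/EGTA/HEPES pH 7.3 inside, amphotericin B perforation. Holding −80 mV, step to 40 mV 2 s, then −50 mV 2 s. Peak tail current taken before and after 5 min compound exposure, inhibition = 100 − post/pre×100, n = 3 or 4.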

[2] = target: T2, Alpha-1B adrenergic receptor (Homo sapiens, UniProt P35368); assay: Displacement of 7-methoxy-[3H]-prazosin from human alpha1B adrenergic receptor expressed in CHO-K1 cell membranes incubated for 60 mins by liquid scintillation counting analysis; summary of the method: as §1
T2 sequence (P35368 whole entry): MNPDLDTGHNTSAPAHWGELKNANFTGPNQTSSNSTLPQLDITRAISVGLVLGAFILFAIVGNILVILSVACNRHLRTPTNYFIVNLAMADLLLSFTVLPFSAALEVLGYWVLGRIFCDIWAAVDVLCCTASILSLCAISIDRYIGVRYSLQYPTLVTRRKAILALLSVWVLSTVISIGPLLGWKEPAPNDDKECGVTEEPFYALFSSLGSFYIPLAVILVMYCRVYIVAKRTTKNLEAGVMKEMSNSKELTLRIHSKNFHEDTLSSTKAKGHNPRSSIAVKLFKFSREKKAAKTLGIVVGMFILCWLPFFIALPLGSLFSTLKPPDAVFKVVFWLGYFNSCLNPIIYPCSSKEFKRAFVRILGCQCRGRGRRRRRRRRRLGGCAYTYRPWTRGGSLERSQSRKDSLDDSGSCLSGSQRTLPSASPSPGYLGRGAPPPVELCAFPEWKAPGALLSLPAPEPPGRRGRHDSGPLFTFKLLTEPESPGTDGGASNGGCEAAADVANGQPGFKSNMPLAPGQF

[3] = target: T3, Alpha-1A adrenergic receptor (Homo sapiens, UniProt P35348); assay: Displacement of 7-methoxy-[3H]-prazosin from human alpha1A adrenergic receptor expressed in CHO-K1 cell membranes incubated for 60 mins by liquid scintillation counting analysis; summary of the method: as §1
T3 sequence (P35348 whole entry): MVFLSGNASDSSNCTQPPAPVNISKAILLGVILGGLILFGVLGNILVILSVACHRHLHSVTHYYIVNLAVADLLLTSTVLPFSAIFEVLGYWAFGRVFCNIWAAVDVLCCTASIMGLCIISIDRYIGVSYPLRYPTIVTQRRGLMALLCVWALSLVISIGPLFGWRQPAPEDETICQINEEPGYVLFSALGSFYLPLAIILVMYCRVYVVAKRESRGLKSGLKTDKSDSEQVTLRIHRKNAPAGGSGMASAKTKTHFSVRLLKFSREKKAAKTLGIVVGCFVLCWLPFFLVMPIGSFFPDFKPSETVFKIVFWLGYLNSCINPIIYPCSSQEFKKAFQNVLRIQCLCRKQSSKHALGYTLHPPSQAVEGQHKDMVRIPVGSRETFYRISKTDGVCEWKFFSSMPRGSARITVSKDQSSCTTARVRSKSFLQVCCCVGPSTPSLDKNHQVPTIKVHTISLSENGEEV

[4] = target: T4, 5-hydroxytryptamine receptor 1A (Homo sapiens, UniProt P08908); assay: Inhibition of 5-HT 1A receptor (unknown origin)
T4 sequence (P08908 whole entry): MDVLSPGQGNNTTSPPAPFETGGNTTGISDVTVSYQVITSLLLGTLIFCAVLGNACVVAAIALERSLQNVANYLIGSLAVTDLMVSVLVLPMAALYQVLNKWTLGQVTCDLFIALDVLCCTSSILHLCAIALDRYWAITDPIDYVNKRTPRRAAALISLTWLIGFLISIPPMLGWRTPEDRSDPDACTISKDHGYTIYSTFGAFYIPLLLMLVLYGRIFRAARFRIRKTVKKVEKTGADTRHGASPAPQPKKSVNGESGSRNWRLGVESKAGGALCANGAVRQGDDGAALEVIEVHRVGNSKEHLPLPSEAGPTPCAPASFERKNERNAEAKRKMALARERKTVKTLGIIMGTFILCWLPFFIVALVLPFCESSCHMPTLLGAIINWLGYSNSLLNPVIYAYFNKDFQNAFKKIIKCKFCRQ

Homo sapiens [5] = species: Homo sapiens; assay: Selectivity ratio of Ki for human alpha1A adrenergic receptor to Ki for human alpha1D adrenergic receptor
Summary of the method: (§2)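 Membranes from CHO-K1 cells stably expressing human α1A, α1B or α1D receptors (10 µg protein) incubated 60 min at room temperature with 2.5 nmol/L 7-methoxy[3H]-prazosin and 12 compound concentrations in Tris-HCl pH 7.5 buffer with MgCl2, EDTA, 0.5% BSA. Bound counts taken after filtration; nonspecific binding defined with 10 µmol/L phentolamine.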

Homo sapiens [6] = species: Homo sapiens; assay: Selectivity ratio of Ki for human alpha1B adrenergic receptor to Ki for human alpha1D adrenergic receptor; summary of the method: as §2
[7] = Cmax in rat at 1 mg/kg, po administered via cassette dosing by LC/MS/MS analysis; format: ADME, organism-based; parameters: dose 1 mg/kg, route oral; details: in vivo
Summary of the method: (§3)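 Fed rats dosed orally at 1 mg/kg as 0.5% methylcellulose suspension by cassette dosing; bioavailability also uses an iv arm of 0.1 mg/kg in DMA/1,3-butanediol (1:1). Plasma obtained from blood by centrifugation, deproteinized, and measured by LC/MS/MS. Values are averages of three rats.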

[8] = AUC in rat at 1 mg/kg, po administered via cassette dosing by LC/MS/MS analysis; format: ADME, organism-based; details: in vivo; summary of the method: as §3
[9] = Oral bioavailability in rat at 1 mg/kg administered via cassette dosing by LC/MS/MS analysis; format: ADME, organism-based; details: in vivo; summary of the method: as §3
[10] = Total clearance in rat at 0.1 mg/kg, iv administered via cassette dosing by LC/MS/MS analysis; format: ADME, organism-based; details: in vivo
Summary of the method: (§4)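 Cassette dosing iv at 0.1 mg/kg in DMA/1,3-butanediol (1:1) to fed rats. Blood collected after dosing and centrifuged to plasma, which was deproteinized and centrifuged; supernatant concentrations measured by LC/MS/MS.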

[11] = Mean residence time in rat at 1 mg/kg, po administered via cassette dosing by LC/MS/MS analysis; format: ADME, organism-based; details: in vivo; summary of the method: as §3
[12] = Volume of distribution at steady state in rat at 0.1 mg/kg, iv administered via cassette dosing by LC/MS/MS analysis; format: ADME, organism-based; details: in vivo, read-out: Vdss; summary of the method: as §4

Sequence of hERG (KCNH2) (Q12809 whole entry): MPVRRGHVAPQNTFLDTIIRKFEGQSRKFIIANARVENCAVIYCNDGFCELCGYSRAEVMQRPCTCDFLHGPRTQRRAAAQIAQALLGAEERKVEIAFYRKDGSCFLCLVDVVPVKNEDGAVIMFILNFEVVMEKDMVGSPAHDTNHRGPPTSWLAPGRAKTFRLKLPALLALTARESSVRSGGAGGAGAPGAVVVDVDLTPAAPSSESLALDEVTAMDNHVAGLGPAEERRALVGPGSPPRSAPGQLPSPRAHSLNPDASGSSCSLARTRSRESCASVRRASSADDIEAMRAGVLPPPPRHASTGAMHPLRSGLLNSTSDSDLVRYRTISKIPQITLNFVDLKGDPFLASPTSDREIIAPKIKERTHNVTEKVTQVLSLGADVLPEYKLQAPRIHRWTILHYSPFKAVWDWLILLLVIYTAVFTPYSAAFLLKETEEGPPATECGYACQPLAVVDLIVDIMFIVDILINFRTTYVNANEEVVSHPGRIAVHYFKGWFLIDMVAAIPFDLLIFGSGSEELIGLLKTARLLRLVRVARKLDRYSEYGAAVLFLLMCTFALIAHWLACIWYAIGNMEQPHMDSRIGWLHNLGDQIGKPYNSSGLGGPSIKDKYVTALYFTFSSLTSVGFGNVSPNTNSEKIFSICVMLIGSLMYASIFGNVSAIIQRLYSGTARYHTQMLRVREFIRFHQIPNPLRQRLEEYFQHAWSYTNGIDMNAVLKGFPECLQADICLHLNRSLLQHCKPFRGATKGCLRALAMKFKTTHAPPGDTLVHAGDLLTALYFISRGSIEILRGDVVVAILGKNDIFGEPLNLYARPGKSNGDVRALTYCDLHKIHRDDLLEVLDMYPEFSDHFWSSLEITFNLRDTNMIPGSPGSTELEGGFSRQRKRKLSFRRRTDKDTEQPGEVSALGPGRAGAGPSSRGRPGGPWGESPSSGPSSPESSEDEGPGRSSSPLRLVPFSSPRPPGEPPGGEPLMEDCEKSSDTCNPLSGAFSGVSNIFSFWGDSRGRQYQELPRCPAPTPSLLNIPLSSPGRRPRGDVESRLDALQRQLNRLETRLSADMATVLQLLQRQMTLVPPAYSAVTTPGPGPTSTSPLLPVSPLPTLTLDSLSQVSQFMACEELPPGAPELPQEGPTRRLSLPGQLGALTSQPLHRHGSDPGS

Row | Compound | Ki [1] [nM] | inhibition at 5 min, 10 µM (hERG (KCNH2)) [%] | other results
1 | NC(=O)c1cc(Cl)cn(Cc2ccccc2)c1=O | > 940 | – | –
2 | COc1cccc(Cn2cc(Cl)cc(C(N)=O)c2=N)c1 | 8.7 | – | –
3 | N#Cc1cc(Cl)cc(Cn2cc(Cl)cc(C(N)=O)c2=N)c1 | 0.86 | 71 | –
4 | N=c1c(C(N)=O)cc(Cl)cn1CCc1ccccc1 | 16 | – | –
5 | N=c1c(C(N)=O)cc(Cl)cn1Cc1ccccc1 | 30 | – | Ki [2]: > 1200 nM; Ki [3]: > 2700 nM; IC50 [4]: > 1000 nM
6 | N=c1c(C(N)=O)cc(Cl)cn1Cc1ccccc1Cl | 39 | – | –
7 | N=c1c(C(N)=O)cc(Cl)cn1Cc1ccc(Cl)cc1 | 23 | – | –
8 | CCOc1ccccc1OCCN[C@H](C)Cc1ccc(OC)c(S(N)(=O)=O)c1 | – | – | Ratio Ki (Homo sapiens [5]): 0.7; Ratio Ki (Homo sapiens [6]): 11
9 | CC(c1cccc(S(C)(=O)=O)c1)n1cc(Cl)cc(C(N)=O)c1=N (stereo not given) | 15 | 19 | –
10 | N#Cc1cccc(Cn2cc(Cl)cc(C(N)=O)c2=N)c1 | 10 | – | –
11 | N=c1c(C(N)=O)cc(Cl)cn1Cc1cccnc1 | 250 | – | –
12 | CC(c1cccc(C#N)c1)n1cc(Cl)cc(C(N)=O)c1=N (stereo not given) | 3.4 | 32 | –
13 | N=c1c(C(N)=O)cc(Cl)cn1Cc1cc(Cl)cc(C(N)=O)c1 | 3.7 | 13 | Cmax [7]: 3.2 ng/mL; AUC [8]: 10.8 ng·h/mL; Ratio Ki (Homo sapiens [5]): > 730; bioavailability [9]: 3%; Ratio Ki (Homo sapiens [6]): > 320; clearance [10]: 47.2 mL/min/kg; MRT [11]: 2.47 h; Vd [12]: 3.21 L/kg
14 | CC(c1cccc(Cl)c1)n1cc(Cl)cc(C(N)=O)c1=N (stereo not given) | 0.66 | 48 | –
15 | CC(C)(C)Cn1cc(Cl)cc(C(N)=O)c1=N | 820 | – | –
16 | N=c1c(C(N)=O)cccn1Cc1ccccc1 | 880 | – | –
17 | N=c1c(C(N)=O)cc(Cl)cn1Cc1cccc(Cl)c1 | 2.6 | 47 | –

— ChEMBL document CHEMBL3797060, “Discovery of 5-Chloro-1-(5-chloro-2-(methylsulfonyl)benzyl)-2-imino-1,2-dihydropyridine-3-carboxamide (TAK-259) as a Novel, Selective, and Orally Active α1D Adrenoceptor Antagonist with Antiurinary Frequency Effects: Reducing Human Ether-a-go-go-Related Gene (hERG) Liabilities” (J Med Chem, 2016)
